Data set [1] relates to LS174T. Description: Compound was evaluated for its cytotoxicity without carboxypeptidase G2 in the colorectal cell line LS174T for 1 hour. The format is functional, cell-based. The note with it: Homo sapiens. Summed up: (§1)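 LS174T cells (2.5 × 10³/well) in DMEM + 10% FCS, 5% CO2, 37 °C. Exposed once for 1 h to six concentrations (1–800 μM), with or without CPG2 (6 units/mL final). Compounds and enzyme were freshly prepared. Cells washed three times, regrown 6 days, then fixed and stained. Viable-cell protein read by sulforhodamine B against untreated controls. Octuplicate wells.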

A short description of data set [2]: Chemical half-life in percholate at 37 degree was determined. The format is ADME. The note with it: perchlorate solution. The procedure, abridged:
(§2)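 Sodium perchlorate (0.1 M) at 37 °C. Hydrolysis was followed to effective completion by titrating the released acid with 0.01 M NaOH under N2 on an automatic titrator held at pH 7.4. Each compound was run at least twice, and t1/2 is the mean of all determinations.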

A short description of data set [3]: Kinetics of potential prodrugs as substrates for carboxypeptidase G2 was determined and reported as first order constant. The format is ADME. The procedure, abridged:
(§3)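 CPG2 cleavage of the benzoylglutamate amide bond in 100 mM Tris/HCl pH 7.3 with 260 μM ZnCl2 at 37 °C in a thermostated spectrophotometer. Absorbance fall was read at the wavelength of maximal prodrug–parent difference, chosen from 240–400 nm scans. Substrate 0.1–100 μM, CPG2 (0.01–1.0 unit) held constant per run. Michaelis–Menten fit. Duplicates.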

Data set [4] is described as follows: Kinetics of potential prodrugs as substrates for carboxypeptidase G2 was determined and reported as apparent second order constant. The format is ADME. The procedure, abridged:
as §3

The test system of data set [5] is LS174T. In words: Compound was evaluated for its cytotoxicity with carboxypeptidase G2 in the colorectal cell line LS174T for 1 hour. The format is functional, cell-based. The note with it: Homo sapiens. The procedure, abridged:
as §1

Data set [6] in a line: Kinetics of potential prodrugs as substrates for carboxypeptidase G2 was determined and reported as Michaelis-Menten constant. The format is ADME. Summed up: as §3
Data set [7] can be described thus: Chemical half-life in percholate at 37 degree Centigrade. Type of data set: ADME. The note with it: perchlorate solution. The procedure, abridged:
as §2

Broadly, the IC50 is the concentration that gives 50% inhibition. High values mean weaker potency, low ones greater potency. What is called half-life is the time needed for the level to fall by half in the phase considered. Low values mean fast loss, high ones slow loss. The Km is the concentration of substrate that gives half-maximal velocity.

As to `CS(=O)(=O)OCCN(CCCl)c1ccc(C(=O)O)cc1`, it took 185 µM to reach half-maximal inhibition with LS174T [1] (IC50). In data set [2], the half-life was 0.967 h.
In the case of `CS(=O)(=O)OCCN(CCCl)c1ccc(C(=O)N[C@@H](CCC(=O)O)C(=O)O)cc1`, in data set [3], the k cat turned out to be 583 s⁻¹. Besides, the “k cat/Km” value in data set [4] came to 1.71e+08 M⁻¹ s⁻¹. In the data set on LS174T [5], this compound had an IC50 of 200 µM. Moreover, the Km in data set [6] is 3.4 µM. In addition, in data set [2], the half-life came to 16.4 h.
Turning to `CS(=O)(=O)OCCN(CCCl)c1ccc(C(=O)N[C@@H](CCC(=O)O)C(=O)O)c(F)c1`, the k cat in data set [3] stood at 213 s⁻¹. Also, in data set [4], the “k cat/Km” value came out at 1.9e+07 M⁻¹ s⁻¹. Also, the Km in data set [6] came to 11 µM.
Regarding `O=C(O)CC[C@H](NC(=O)c1ccc(N(CCCl)CCCl)cc1)C(=O)O`, in data set [2], the half-life came out at 19.3 h.
For the compound `CS(=O)(=O)OCCN(CCOS(C)(=O)=O)c1ccc(C(=O)N[C@@H](CCC(=O)O)C(=O)O)cc1`, the half-life in data set [7] stood at 0.7 h.
Regarding `CS(=O)(=O)OCCN(CCCl)c1ccc(C(=O)N[C@@H](CCC(=O)O)C(=O)O)cc1F`, the k cat in data set [3] stood at 614 s⁻¹. In addition, in data set [4], the “k cat/Km” value was 1.02e+08 M⁻¹ s⁻¹. Moreover, in data set [6], the Km worked out at 6 µM. Besides, the half-life in data set [2] worked out at 2.03 h.
For the compound `O=C(O)CC[C@H](NC(=O)c1ccc(N(CCCl)CCCl)cc1F)C(=O)O`, the k cat in data set [3] came to 462 s⁻¹. The “k cat/Km” value in data set [4] was found to be 3.1e+07 M⁻¹ s⁻¹. Further, the IC50 in the data set with LS174T [5] and with LS174T [1] was > 800 µM in each case. Further, the Michaelis-Menten constant (Km) in data set [6] is 15 µM.
Regarding `CS(=O)(=O)OCCN(CCCl)c1ccc(C(=O)O)c(F)c1`, in the data set on LS174T [1], the IC50 is > 800 µM. The half-life in data set [2] was 3.2 h.
For `CS(=O)(=O)OCCN(CCCl)c1ccc(C(=O)O)cc1F`, in that order: 280 µM and 0.04 h.
In the data set on LS174T [1], `CS(=O)(=O)OCCN(CCOS(C)(=O)=O)c1ccc(C(=O)O)cc1F` gave an IC50 of 480 µM. The half-life in data set [2] turned out to be 0.0317 h.
`O=C(O)CC[C@H](NC(=O)c1ccc(N(CCCl)CCCl)c(F)c1)C(=O)O`: in data set [3], the k cat turned out to be 1028 s⁻¹. For the same compound, the “k cat/Km” value in data set [4] turned out to be 1.03e+08 M⁻¹ s⁻¹. The IC50 was 390 µM with LS174T [5] and > 800 µM in the data set on LS174T [1]. In addition, in data set [6], the Km stood at 10 µM. In data set [2], this compound had a half-life of 2.45 h.
`CS(=O)(=O)OCCN(CCOS(C)(=O)=O)c1ccc(C(=O)N[C@@H](CCC(=O)O)C(=O)O)cc1F`: the k cat in data set [3] is 565 s⁻¹. In addition, the “k cat/Km” value in data set [4] is 3.3e+07 M⁻¹ s⁻¹. The Km in data set [6] turned out to be 17 µM. For the same compound, the half-life in data set [2] worked out at 0.15 h.
